Measurements reported in publication PMC7709506 (ESMO Open, 2020).

Legend:
[1] = test system: cell lines with increased FGFR activity; details: cell lines with increased FGFR activity and known dependency on FGFR signalling; cited from earlier work
FGFR and VEGFR pathways = experiment: Soluble biomarkers of FGFR and VEGFR pathways; set-up: species or system human; details: in vivo
Outline: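 Plasma FGF23, sVEGFR2, sVEGFR1, VEGF, FGF2 and PGF were sampled at baseline, day 8 and day 29 during oral test compound dosing and analysed in batches during or at study end. Values are expressed as percentage change from baseline (day 1 predose).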

SMILES: Cn1cc(-c2ccc3c(c2)ncn3-c2cc(NS(=O)(=O)C3CC3)cc(-c3ccc(F)cc3F)c2)cn1 [ODM-203]
- cell proliferation [1]: suppresses cell proliferation
- percentage mean changes in soluble markers FGF23, VEGFR2, VEGF and PGF (FGFR and VEGFR pathways): appeared to be dose dependent
